Screening results as filed in PubChem.
A selection: hits, their analogues and other compounds. The true share with any hit is near 1.9%.
PP1 counter – PP1-alpha phosphatase inhibitors, primary screen, counter-screen for PP5 inhibitor project, biochemical, fluorescence, OMFP substrate, single point; Serine/threonine-protein phosphatase PP1-alpha catalytic subunit (Homo sapiens), P62136; purified PP1alpha; inhibition, % at 6.7 µM; 320,000 compounds, 0.9% hits;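 active = inhibition above the mean inhibition of all tested compounds plus 3 SD, computed separately for each screening campaign, cut at about 15% in these data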
PP5 primary – PP5 phosphatase inhibitors, primary screen, biochemical, fluorescence. inhibition, % at 6.7 µM. purified PP5c, OMFP substrate fluorescence. 320,000 compounds, 0.18% hits. AID 1987, 2009. Serine/threonine-protein phosphatase 5 (Homo sapiens), P53041;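 active = inhibition above the campaign's mean inhibition across all tested compounds plus 3 SD, cut at about 9.5% in these data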
Target sequence (P53041 whole entry, looked up): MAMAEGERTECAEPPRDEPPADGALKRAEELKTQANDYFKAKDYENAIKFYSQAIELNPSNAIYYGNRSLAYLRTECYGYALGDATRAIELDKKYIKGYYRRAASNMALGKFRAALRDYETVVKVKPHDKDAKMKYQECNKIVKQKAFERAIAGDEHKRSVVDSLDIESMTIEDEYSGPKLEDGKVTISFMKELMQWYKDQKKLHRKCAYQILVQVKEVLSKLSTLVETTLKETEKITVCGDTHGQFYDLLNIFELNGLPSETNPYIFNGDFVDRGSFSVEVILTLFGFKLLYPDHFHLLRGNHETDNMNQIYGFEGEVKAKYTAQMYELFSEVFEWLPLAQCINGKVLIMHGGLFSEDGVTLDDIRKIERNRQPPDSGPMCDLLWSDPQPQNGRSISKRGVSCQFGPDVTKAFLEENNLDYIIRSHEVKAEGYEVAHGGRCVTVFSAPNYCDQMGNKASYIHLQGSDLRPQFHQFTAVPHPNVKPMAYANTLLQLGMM
NS3 helicase inh – inhibitors of HCV NS3 helicase, primary screen, biochemical, Cy5 molecular beacon fluorescence; NS3 helicase DNA unwinding; inhibition, % at 10.9 µM; 290,000 compounds, 0.56% hits;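 active = inhibition above the mean of all tested compounds plus 3 SD, set per campaign, cut at about 35% in these data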
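Control set: DMSO versus 110 µM thioflavine S; Material: NS3 helicase fragment of HCV; Measured by: Cy5 fluorescence at 0 and 60 min, beacon hairpin quenching; Read-out basis: percent inhibition from t60/t0 fluorescence ratio; Times: reaction time 60 min, 25 °C; Repeats: single replicate; Compound dosing: single dose, 10.9 µM nominal final, DMSO 0.8% final.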
FID counter – compounds displacing fluorescent DNA intercalator, primary screen, artefact control for HCV NS3 helicase inhibitor project, biochemical, FID fluorescence | 290,000 compounds, 0.17% hits | DNA fluorescent intercalator displacement | inhibition, % at 7.9 µM; in the data active = inhibition above about 37%;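 also: higher means more ethidium bromide displaced from hairpin DNA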
HIF act – HIF pathway transcriptional activators, primary screen, cell-based, U2OS HRE-luciferase, luminescence | AID 1910, 2009 | U2OS HRE-luciferase reporter; normalized: DMSO 0%, desferrioxamine 100% | 300,000 compounds, 0.32% hits | activation, % at 7.5 µM (by protocol);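 active = mean activation of at least 10% of the iron chelator positive control signal, with at least half of replicates also reaching 10%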
PP1 confirm – PP1 phosphatase inhibitors, confirmation, biochemical, fluorescence, OMFP substrate, triplicate; shares compounds with PP1 counter; purified PP1alpha; inhibition, % at 6.7 µM; 1,900 compounds, 52% hits; AID 2358, 2010;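 active = mean PP1 inhibition above a set limit taken from the earlier primary screen, cut at about 15% in these data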
PP5 inh counter – PP5 phosphatase inhibition by PP1 hits, confirmation, counter-screen for PP1 inhibitor project, biochemical, fluorescence, triplicate. shares compounds with PP1 counter. purified PP5c, OMFP fluorescence. inhibition, % at 6.7 µM. 1,900 compounds, 4% hits. AID 2360, 2010;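 active = mean PP5 inhibition over triplicate wells above about 9.5% taken from the earlier PP1 screen, limit read from the data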
Each line names hits and unclear results; the compound was inactive in the other large screens (follow-up assays come after a bar, where shown).

Cn1c2ccccc2c(=O)c2c(=O)n(Cc3ccco3)c(-c3ccc(Cl)cc3Cl)nc21	PP1 counter 23.1 | PP1 confirm inactive | PP5 inh counter inactive
Cc1ccc(NC(=O)Cn2c(O)c(N=NC(=O)c3cc([N+](=O)[O-])ccc3O)c3ccccc32)cc1	none
CCC(=O)OC1(C)C(=O)C=C2C=C(c3ccc(C#N)cc3)OC=C2C1=O (stereo not given)	none (no result: NS3 helicase inh, FID counter)
COc1ccc(Cl)cc1NC(=O)CN1C(=O)CC(C)S(=O)(=O)c2ccccc21 (stereo not given)	none
CCCCCCN(C(=O)CCCCCN1C(=O)NC(c2ccc(Cl)cc2)C(C(=O)OCc2ccccc2)=C1C)C(C(=O)NCCCC)c1ccc(OCC(=O)OC)c(C(=O)OC)c1 (stereo not given)	none (no result: PP1 counter, PP5 primary, HIF act)
O=C(CN1C(=O)COc2ccc(Cl)cc21)N1CCc2ccccc21	PP1 counter 18 | PP1 confirm inactive | PP5 inh counter inactive
COC(=O)C1=C(C)N(Cc2ccccc2)C(=NCCc2cccnc2)N[C@H]1c1ccccc1	none
COc1cc([C@H]2c3[nH]c4ccccc4c3C[C@H]3C(=O)N4[C@@H](c5cc(OC)c(OC)c(OC)c5)c5[nH]c6ccccc6c5C[C@H]4C(=O)N23)cc(OC)c1OC	none
Cc1ccc(S(=O)(=O)N2CCN(C(=O)CSc3ncn[nH]3)CC2)c(C)c1	none (no result: NS3 helicase inh, FID counter)
C=CCC1(CC=C)CCCN1Cc1nc(COc2ccccc2)no1	none
COc1ccc(/C(C)=N\NC(=O)CSc2nnc(C)s2)cc1	PP1 counter 18.9 | PP1 confirm inactive | PP5 inh counter inactive
Cc1ccc(C)c(OCC(=O)Nc2ccc(C(=O)O)cc2NC(=O)COc2cc(C)ccc2C)c1	none
Cc1ccc(NS(=O)(=O)c2cc([N+](=O)[O-])ccc2NNC(=S)Nc2cccc(Cl)c2)c(C)c1	PP1 counter 26.1 | PP1 confirm 29.2 | PP5 inh counter inactive
COc1ccccc1NC(=O)CN1C(=O)C2(OCCCO2)c2ccccc21	none
CCOC(=O)C1CCCN(C(=O)CCNS(=O)(=O)c2cc(Br)cnc2N)C1 (stereo not given)	none
COc1ccc(NS(=O)(=O)c2ccc3c(c2)[C@H]2C=CC[C@H]2[C@@H](c2ccc(C(=O)O)cc2)N3)cc1	PP1 counter 19 | PP1 confirm inactive | PP5 inh counter inactive
O=C(Nc1nc(-c2ccccn2)cs1)c1ccc(Br)s1	PP1 counter 31 | PP1 confirm 17 | PP5 inh counter inactive
O=C(CSCC(=O)N1CCN(c2ccccc2)CC1)Nc1nc(-c2ccc(Cl)s2)cs1	PP1 counter 27 | PP1 confirm inactive | PP5 inh counter inactive
c1ccc(Nc2nc(-c3ccccn3)cs2)cc1	PP1 counter 49.6 | PP1 confirm 46.1 | PP5 inh counter inactive
O=C(O)CSc1nnc(COc2ccc(Br)cc2)n1-c1ccccc1	PP1 counter 30.7 | PP1 confirm inactive | PP5 inh counter inactive
COc1ccc(S(=O)(=O)c2c(C)c(NS(=O)(=O)c3ccccc3)cc(C)c2O)cc1	PP1 counter 20.7 | PP1 confirm inactive | PP5 inh counter inactive
NC(N)=N/N=C/c1ccc(OCc2ccccc2)c(OCc2ccccc2)c1	PP1 counter 35.4 | PP1 confirm 35.2 | PP5 inh counter inactive
O=C(N/N=C/c1ccc(O)cc1O)c1ccc(NC(=O)C2CCCCC2)cc1	PP1 counter 50.0 | PP1 confirm 36.2 | PP5 inh counter inactive
Cc1ccn2c(Nc3ccc4c(c3)OCO4)c(-c3ccccn3)nc2c1	PP1 counter 28.3 | PP1 confirm 47.2 | PP5 inh counter inactive
COc1cccc(-c2nc(-c3ccccn3)no2)c1OC	none
